# Assay results gathered from unrelated publications.
# Each line is one published result; the experiments were not run side by side.
# Target: Receptor tyrosine-protein kinase erbB-2 (ERBB2, Homo sapiens, UniProt P04626)
Compound,test,conditions,remaining binding [%]
CN(C)c1nccc(-c2cnc3ncccn23)n1,binding,1 µM,0
O=C(Nc1cnc(Oc2ccc(F)cc2)nc1)N1CCc2ncccc2[C@@H]1c1ccc(F)cc1,"cell-free assay, competition with immobilised ligand",1 µM,80
Cc1cnn2ncc(-c3ccnc(N(C)C)n3)c2c1,binding,1 µM,94
O=C(NCCCN1CCOCC1)c1ccc(Nc2nccc(-c3cc4ccccc4s3)n2)cc1,"binding, competition with immobilised ligand",1 µM,93
N#Cc1ccccc1CSc1nnc2c(n1)[nH]c1ccccc12,"binding, competition with immobilised ligand",10 µM,94
O=C(c1ccc(Nc2nccc(-c3cc4ccccc4s3)n2)cc1)N1CCC(N2CCCC2)CC1,"binding, competition with immobilised ligand",1 µM,90
N[C@H]1CCN(c2nccc(-c3cnn4ncccc34)n2)C1,binding,1 µM,84
O=C(Nc1ccc(Oc2ccc(F)cc2)cc1)N1CCc2ncccc2[C@H]1c1ccc(F)cc1,"cell-free assay, competition with immobilised ligand",1 µM,100
C[C@H]1CCN(c2nccc(-c3cnn4ncccc34)n2)C1,binding,1 µM,94
CNC(=O)[C@@H]1CC[C@@H](n2c(-c3ccc4cnccc4c3)nc3ccc(C(=O)NCc4cccc(C(N)=O)c4)cc32)C1,"binding, competition with immobilised ligand",1 µM,100
COc1cccc(CNC(=O)c2nc3scc(COCc4ccc(C(=O)O)cc4)c3c(=O)[nH]2)c1,"cell-free assay, competition with immobilised ligand",1 µM,97.2
Cc1cnc(Nc2ccc(C(=O)N3CCC(N4CCCC4)CC3)cc2)nc1-c1cc2ccccc2s1,"binding, competition with immobilised ligand",1 µM,64
O=C(Nc1c[nH]nc1C(=O)NC1CCNCC1)c1cc(F)cc(F)c1,"binding, competition with immobilised ligand",1 µM,69
CN(CCCC(F)(F)F)c1nccc(-c2cnn3ncccc23)n1,binding,1 µM,99
COc1ncc2cc3ccccc3nc2c1C#N,"cell-free assay, competition with immobilised ligand",5 µM,70
CN(C)c1ncc(F)c(-c2cnn3ncccc23)n1,binding,1 µM,98
CNCc1ccccc1-c1csc([C@H](C)Nc2nc(C)nc3cc(OC)c(OC)cc23)c1,"cell-free assay, competition with immobilised ligand",1 µM,100
C[C@@H](c1ccc(-n2cnc3c(N)ncnc32)cc1)N1CCc2nn(C)c(Cc3ccccc3)c2C1=O,"binding, competition with immobilised ligand",0.1 µM,81
CS(=O)(=O)N1CCCC(NC(=O)[C@H](CCC2CCCCC2)NC(=O)c2ccc(CNC(=O)c3cnc4ccccn34)cc2)C1 (stereo partly drawn),"cell-free assay, competition with immobilised ligand",0.1 µM,100
C[C@@H]1CN(c2ccc3ncc(-c4ccc5[nH]nc(C6CC6)c5c4)n3n2)C[C@H](C)O1,"binding, competition with immobilised ligand",0.5 µM,68
COc1cc(-c2cn(C3CCc4ccccc4N(CC(F)(F)F)C3=O)nn2)ccc1-n1ccc(C)n1 (stereo not drawn),"cell-free assay, competition with immobilised ligand",1 µM,100
FC(F)(F)Oc1cccc(-c2cnc3ccc(-c4ccncc4)nn23)c1,"cell-free assay, competition with immobilised ligand",5 µM,57
CC(=O)c1c(NS(C)(=O)=O)c2cc(-c3ccc(Cl)cc3)c(-c3ccc(Cl)cc3Cl)nc2n(C)c1=O,"cell-free assay, competition with immobilised ligand",1 µM,100
CCN1CCN(Cc2ccc(C(=O)Nc3ccc(C)c(Oc4ccc5c(c4)CC(=O)N5)c3)cc2C(F)(F)F)CC1,"binding, competition with immobilised ligand",1 µM,80
